GSK3beta inhib: human GSK3beta kinase inhibitors, primary screen, biochemical, cell-free homogeneous, HTS; Glycogen synthase kinase-3 beta (Homo sapiens), P49841; activity score (negative = inhibition), % at 10 µM; GST-GSK3beta kinase, ADP-Glo luminescence, 60 min; hits give low values; AID 2097, 2009; hit rate 0.038% among 300,000;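 active = more than half of replicate wells score below -50%, meaning over 50% inhibition versus plate controls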;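 also: 0% = median DMSO wells and -100% = median GW8510 positive control wells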
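Assay system: GST-tagged human GSK3beta kinase, cell-free; Input: 1.6 ng GSK3beta; Medium: Tris/MgCl2 kinase buffer; Timing: 60 min enzyme reaction, room temperature; Signal: ADP-Glo luminescence quantifying ADP generated by kinase; Evaluation: score relative to plate controls; Benchmarks: DMSO neutral wells and GW8510 at 20 µM as positive.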
DYRK1A inh: rat Dyrk1A kinase inhibitors, primary screen, biochemical, single point, plate reader; Dual specificity tyrosine-phosphorylation-regulated kinase 1A (Rattus norvegicus), Q63470; ADP-Glo luminescence, NFATc1 peptide; inhibition, % at 12.5 µM; hit rate 0.43% among 310,000; AID 504441, 2011; in the data active = inhibition above about 50%;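 also: plate controls were vehicle with enzyme for no effect and no enzyme for full effect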
GSK3 alpha inh: blockers of GSK3A enzyme activity – biochemical, luminescence, cell-free homogeneous, HTS, primary screen | Glycogen synthase kinase-3 alpha (Homo sapiens), P49840 | GSK-3 alpha kinase, ADP-Glo luminescence, 60 min | inhibition, % at 10 µM | hit rate 0.1% among 320,000 | AID 2650, 2010;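 active = more than half of replicates show inhibition above 20%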;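 also: GST-tagged GSK-3 alpha with peptide substrate and 25 µM ATP; 0% = DMSO neutral wells and 100% = GW8510 positive control wells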
CDK5 inh: inhibitors of human CDK5/p35 kinase, primary screen, biochemical, single concentration; Cyclin-dependent kinase 5 (Homo sapiens) + Cyclin-dependent kinase 5 activator 1 (Homo …; Recombinant CDK5/p35, ADP-Glo luminescence, 60 min; inhibition, % at 10 µM; hit rate 0.01% among 330,000;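 active = highest replicate inhibition of at least 50% and at least 75% of replicates reaching 50%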;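 also: plate controls were DMSO neutral control for no effect and GW8510 at 10 µM for full effect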
Target sequence (Q00535 whole entry, looked up): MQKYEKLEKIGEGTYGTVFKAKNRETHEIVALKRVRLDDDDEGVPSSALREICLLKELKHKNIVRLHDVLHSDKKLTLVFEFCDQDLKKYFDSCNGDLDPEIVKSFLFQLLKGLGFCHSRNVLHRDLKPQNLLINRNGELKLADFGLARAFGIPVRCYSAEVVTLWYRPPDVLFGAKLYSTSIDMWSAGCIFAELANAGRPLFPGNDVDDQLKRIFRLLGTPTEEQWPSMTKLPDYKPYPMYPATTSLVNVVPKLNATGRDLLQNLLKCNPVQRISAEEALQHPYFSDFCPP
Target sequence (Q15078 whole entry, looked up): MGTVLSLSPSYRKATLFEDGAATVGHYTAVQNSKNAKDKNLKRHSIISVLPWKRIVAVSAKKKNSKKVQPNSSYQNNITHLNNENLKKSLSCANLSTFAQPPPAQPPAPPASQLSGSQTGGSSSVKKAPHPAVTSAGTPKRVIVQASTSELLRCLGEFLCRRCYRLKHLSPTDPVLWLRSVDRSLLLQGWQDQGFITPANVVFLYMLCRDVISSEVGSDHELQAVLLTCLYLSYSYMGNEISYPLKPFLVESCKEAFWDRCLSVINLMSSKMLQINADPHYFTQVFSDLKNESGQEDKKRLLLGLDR
STK33 inh: inhibitors of purified STK33 kinase, primary screen, biochemical, ADP-Glo luminescence, homogeneous, cell-free; Serine/threonine-protein kinase 33 (Homo sapiens), Q9BYT3; MBP phosphorylation; inhibition, % at 10 µM; hit rate 0.073% among 320,000; AID 2661, 2010;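 active = inhibition at or above 25%, using the most active replicate where run in duplicate; inactive = inhibition below 25%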
An asterisk follows results filed as active; · = no result shown. The sample as a whole holds a higher share of hits than the screen did.

SMILES | GSK3beta inhib | DYRK1A inh | GSK3 alpha inh | CDK5 inh | STK33 inh
COc1cc(C)c2c(c1C=O)Oc1c(c(C)c(O)c3c1C(O)OC3=O)OC2=O (centres undefined) | 0 | 7 | 5 | 1 | 44*
Cc1cc(/C=N/NC(N)=S)c(O)c(/C=N/NC(N)=S)c1 | 1 | -8 | 4 | 0 | -1
O=C(Nc1ccsc1C(=O)O)c1ccccc1 | 2 | 8 | 2 | -2 | 2
CCC(=O)Oc1ccc2c(c1)O/C(=C\c1ccco1)C2=O | 0 | 18 | 0 | 3 | -2
COc1cc(/C=C/C(=O)/C=C(O)/C=C/c2ccc(O)c(OC)c2)ccc1O | · | 36 | 2 | 2 | 61*
NC1=NC(=O)/C(=C/c2cccc(-c3ccc(S(N)(=O)=O)cc3)c2)S1 | 2 | 10 | 7 | 3 | -1
O=C1NC(=S)S/C1=C\c1ccc(SCc2ccco2)o1 | · | 73* | 11 | 0 | 17
CCOc1cccc(-c2c(C(=O)N/N=C(\C)c3cccnc3)nnn2-c2nonc2N)c1 | 0 | 3 | 52* | 4 | 0
O=C(Nc1ncc([N+](=O)[O-])s1)C1CCN(S(=O)(=O)c2cnc[nH]2)CC1 | -2 | 5 | 51* | 1 | -1
CCC1(C)NC(=O)N(CC(=O)Nc2sc3c(c2C(N)=O)CCC3)C1=O (centres undefined) | -33 | 48 | 58* | 7 | 2
CCOC(=O)C1=C(C)Nc2ncnn2C1c1cccs1 (centres undefined) | -14 | 7 | · | 2 | 0
Cc1cc(C)nc(-n2ncc3c2CC(c2cccc(Cl)c2)CC3=O)n1 (centres undefined) | -2 | -3 | -7 | 0 | 0
C#CCOCCOCCOCCNc1nc(N2CCN(C(=O)CCCCCCCCCCNC(=O)[C@H]([C@@H](C)CC)n3cc(CCCCN=C(N)N)nn3)CC2)nc(N2CCN(C(=O)CCCCCCCCCCNC(=O)[C@H](CCCN=C(N)N)n3cc(C[C@@H](C)CC)nn3)CC2)n1 | · | · | -14 | · | 31*
Cc1cccc(Nc2nc(N)c([N+](=O)[O-])c(N3CC(C)CC(C)C3)n2)c1 (centres undefined) | -3 | 7 | -3 | 2 | -1
Nc1nc(NCC2CCCO2)nc(NCC2CCCO2)c1[N+](=O)[O-] (centres undefined) | 0 | -2 | 52* | -2 | 0
O=C(N/N=C/c1cccnc1)c1sc2ccccc2c1Cl | 0 | 0 | 2 | 0 | -1
CN1/C(=C/C2CC(=O)NC2=O)C(C)(C)c2ccccc21 (centres undefined) | · | -9 | 65* | 1 | 2
NC(CSC(c1ccccc1)(c1ccccc1)c1cccc2ccccc12)C(=O)O (centres undefined) | · | -4 | · | 0 | ·
CCN1C(=O)CC(C(C)C)N(C2CCCC2)c2nc(Nc3ccc(C(=O)NC4CCN(C)CC4)cc3OC)ncc21 (centres undefined) | · | 3 | · | 1 | ·
CC(=O)c1cc(-c2ccc(F)cc2)n(CCC(=O)Nc2cc(C)[nH]n2)c1C | 1 | 5 | 56* | 0 | 0
Oc1[nH]c2ccccc2c1C=Nc1ccc2c(c1)OCO2 | -32 | 6 | 16 | 3 | 26*
Cc1ccc(NC(=O)COC(=O)c2cc(Cl)ccc2Cl)c(Br)c1 | 0 | 1 | 10 | -1 | 26*
O=C(O)c1ccc(N=Nc2c(O)[nH]c3ccccc23)cc1 | -1 | 5 | 51* | 5 | 29*
COc1ccc(CC(=O)N2CCN(S(=O)(=O)c3cc(Cl)ccc3Cl)CC2)cc1 | · | 3 | -1 | 0 | 1
c1nc2sc3c(c2c2nnnn12)CCC3 | -1 | 10 | 5 | 2 | 2
SMILES | GSK3beta inhib | DYRK1A inh | GSK3 alpha inh | CDK5 inh | STK33 inh
Cc1ccc(-c2nn(CCC(=O)O)cc2/C=C\C(=O)c2ccc(Br)cc2)cc1 | 0 | · | 6 | -3 | 36*
O=C(O)c1ccc(NC2=C/C(=N/S(=O)(=O)c3ccccc3)c3ccccc3C2=O)cc1 | · | 80* | · | 11 | ·
O=C(Nc1cc(C(=O)Nc2ccccc2C(=O)O)cc(C(=O)Nc2ccccc2C(=O)O)c1)c1ccccc1 | 3 | 8 | 1 | -6 | 49*
COc1cc2c(C#N)c(N3CCN(C)CC3)nc(N)c2c(N)n1 | -3 | 6 | 3 | 3 | 1
COc1cc(/C=C/C(=O)CC(=O)/C=C/c2ccc(O)c(OC)c2)ccc1O | -2 | 25 | -1 | 2 | 64*
CNC(=S)Nc1cccc(-c2cnc3ccccc3n2)c1 | -1 | 28 | 18 | 1 | 26*
Cc1c(C(=O)Nc2ccc(S(=O)(=O)Nc3ncccn3)cc2)oc2ccc(Cl)cc12 | -1 | 7 | -2 | -4 | 0
CCNc1nc(N)c(C(=O)c2ccc(Cl)s2)s1 | -90* | -4 | 98* | 6 | 8
COc1ccccc1Oc1ccc(NC(=O)Cc2ccccc2)cc1 | -1 | · | -4 | · | 0
CC(OC(=O)c1cccc(-n2cnnn2)c1)C(=O)NC1(C#N)CCCCC1 (centres undefined) | · | · | 0 | 0 | -1
Cc1cc(Nc2ccccc2)n(-c2ccc(C(=O)O)cc2)n1 | -1 | -5 | -2 | -1 | 1
CCOc1cc(NC(=O)c2cccs2)c(OCC)cc1NC(=O)CCC(=O)NCC1CCCO1 (centres undefined) | -5 | -1 | -5 | 0 | -1
Cc1ccc2c(c1)C1CN(C)CCC1N2C(=O)COc1ccccc1F (centres undefined) | 1 | -3 | 4 | -4 | 3
Nc1nc(NCCO)nc(NCC2CCCO2)c1[N+](=O)[O-] (centres undefined) | 1 | 49 | 80* | 3 | 2
COc1ccc2occ(C(=O)c3coc4ccc(O)c(CN(C)C)c34)c2c1 | -68* | 18 | 85* | -1 | 4
Cc1ccc(C(=O)N2CCCC(C(=O)c3ccc(Oc4ccccc4)cc3)C2)cn1 (centres undefined) | -4 | -3 | 0 | -2 | -1
Cc1cc2nc(-c3ccc[nH]c3=O)[nH]c2cc1C | -33 | 7 | 61* | 20 | 23
COc1ccc(-n2c(C)c([N+](=O)[O-])c3ccc(O)c(CN4CCCCC4)c32)cc1 | 4 | 5 | 51* | -2 | 0
Cc1ccc(C)c(-n2nnnc2SCC(=O)NNC(=O)c2ccco2)c1 | 0 | 0 | 0 | -2 | ·
CN1CCN(C(=O)/C(=C/c2cccs2)NC(=O)c2ccco2)CC1 | -8 | -4 | -3 | -1 | -1
CCSc1ccc2nnc(-c3ccc(F)cc3)n2n1 | -76* | 44 | 82* | -1 | -1
Nc1nonc1-n1nnc(C(=O)N/N=C/c2ccccc2F)c1CN1CCc2ccccc21 | -50* | -3 | 0 | -5 | 1
Fc1ccc(CSc2nnc(-c3ccncc3)o2)cc1 | -54* | 3 | 13 | 0 | 1
Cc1c(/C=C/C(=O)c2ccc(O)cc2)cnn1C | 0 | -4 | 3 | -2 | 29*
CCOc1ccc(NS(=O)(=O)c2ccc(C(=O)N3CC(C)OC(C)C3)cc2)cc1 (centres undefined) | · | · | 2 | -1 | 7
Oc1c(I)cc(Cl)c2cccnc12 | 1 | 12 | -6 | -2 | -1
Cc1cc(N2CCN(c3ccccc3)CC2)n2c(n1)nc1ccccc12 | -1 | 11 | 56* | 0 | 1
